Data reported in ChEMBL document CHEMBL4002632, “Development of gallic acid formazans as novel enoyl acyl carrier protein reductase inhibitors for the treatment of tuberculosis” (Bioorg Med Chem Lett, 2017).
Values after ≈ are worked out from the molar mass of the structure shown. Active and inactive are the calls of the source. No cut-off for these calls is given here.

Legend:
Type in all cases: functional
[1] = tested on: Mycobacterium tuberculosis; assay: Antimycobacterial activity against isoniazid/rifampicin/kanamycin/streptomycin-resistant Mycobacterium tuberculosis by microplate Alamar Blue assay
In short: (§1)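 MIC against multidrug-resistant M. tuberculosis strains: HR, HRKS, HRKCpm, HRKSXMfxLev and HRS. Linezolid served as reference.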

[2] = tested on: Mycobacterium tuberculosis; assay: Antimycobacterial activity against isoniazid/rifampicin/kanamycin/capreomycin-resistant Mycobacterium tuberculosis by microplate Alamar Blue assay; in short: as §1
[3] = tested on: Mycobacterium tuberculosis; assay: Antimycobacterial activity against isoniazid/rifampicin/kanamycin/streptomycin/ofloxacin/moxifloxacin/levofloxacin-resistant Mycobacterium tuberculosis by microplate Alamar Blue assay; in short: as §1
[4] = tested on: Mycobacterium tuberculosis; assay: Antimycobacterial activity against isoniazid/rifampicin/streptomycin-resistant Mycobacterium tuberculosis by microplate Alamar Blue assay; in short: as §1
[5] = tested on: Mycobacterium tuberculosis; assay: Antimycobacterial activity against isoniazid/rifampicin-resistant Mycobacterium tuberculosis by microplate Alamar Blue assay; in short: as §1

| Structure (SMILES) | MIC [1] | MIC [2] | MIC [3] | MIC [4] | MIC [5] |
| --- | --- | --- | --- | --- | --- |
| O=C(N/N=C(/N=N/c1ccccc1)c1ccccc1)c1cc(O)c(O)c(O)c1 | inactive | inactive | inactive | inactive | inactive |
| CC(=O)NC[C@H]1CN(c2ccc(N3CCOCC3)c(F)c2)C(=O)O1 [LINEZOLID] | 2.78 µM (≈ 0.938 µg/mL) | 1.86 µM (≈ 0.627 µg/mL) | 1.86 µM (≈ 0.627 µg/mL) | 3.7 µM (≈ 1.25 µg/mL) | 3.7 µM (≈ 1.25 µg/mL) |
| O=C(N/N=C(/N=N/c1ccccc1[N+](=O)[O-])c1ccccc1)c1cc(O)c(O)c(O)c1 | inactive | inactive | inactive | 14.8 µM (≈ 6.25 µg/mL) | 5.46 µM (≈ 2.3 µg/mL) |
| COc1ccccc1/N=N/C(=N/NC(=O)c1cc(O)c(O)c(O)c1)c1ccccc1 | inactive | inactive | inactive | inactive | 23.9 µM (≈ 9.69 µg/mL) |
| O=C(N/N=C(/N=N/c1ccc(F)cc1)c1ccccc1)c1cc(O)c(O)c(O)c1 | 0.73 µM (≈ 0.288 µg/mL) | 1.92 µM (≈ 0.757 µg/mL) | inactive | 0.96 µM (≈ 0.379 µg/mL) | 0.49 µM (≈ 0.193 µg/mL) |
| O=C(N/N=C(/N=N/c1ccc(Cl)cc1Cl)c1ccccc1)c1cc(O)c(O)c(O)c1 | 5.16 µM (≈ 2.3 µg/mL) | 7.43 µM (≈ 3.31 µg/mL) | 11.4 µM (≈ 5.09 µg/mL) | 1.34 µM (≈ 0.597 µg/mL) | 0.33 µM (≈ 0.147 µg/mL) |
| O=C(N/N=C(/N=N/c1ccccc1Cl)c1ccccc1)c1cc(O)c(O)c(O)c1 | inactive | inactive | inactive | 2.95 µM (≈ 1.21 µg/mL) | 2.9 µM (≈ 1.19 µg/mL) |
| Cc1ccccc1/N=N/C(=N/NC(=O)c1cc(O)c(O)c(O)c1)c1ccccc1 | 16 µM (≈ 6.25 µg/mL) | inactive | inactive | 5.89 µM (≈ 2.3 µg/mL) | 5.89 µM (≈ 2.3 µg/mL) |
| COc1ccc(/N=N/C(=N/NC(=O)c2cc(O)c(O)c(O)c2)c2ccccc2)cc1 | 2.92 µM (≈ 1.19 µg/mL) | 7.62 µM (≈ 3.1 µg/mL) | 10.6 µM (≈ 4.29 µg/mL) | 1.9 µM (≈ 0.772 µg/mL) | 1.9 µM (≈ 0.772 µg/mL) |
| O=C(N/N=C(/N=N/c1ccc([N+](=O)[O-])cc1)c1ccccc1)c1cc(O)c(O)c(O)c1 | 22.3 µM (≈ 9.4 µg/mL) | 14 µM (≈ 5.9 µg/mL) | inactive | 5.46 µM (≈ 2.3 µg/mL) | 2.85 µM (≈ 1.2 µg/mL) |
